STAT3 activator: activators of IL-6 induced STAT3 signaling | U3A cells, IL-6 STAT3-luciferase reporter, luminescence; 100% = signal with IL-6 EC80 alone | activation (% of control), % at 5.6 µM | hit rate 0.91% among 190,000;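 active = activation above the screen-wide mean of compound activation plus 3 SD, cut at about 130% in these data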;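 also: 0% = background luminescence of wells with medium and substrate only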
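Material: STAT3-luciferase reporter U3A cells. Controls: IL-6-treated wells, 100% activation. Read-out: % activation versus median of IL-6-stimulated wells. Probe or stimulus: IL-6 stimulus at 33 ng/mL final. Timing: compound 1 h, then IL-6 6 h at 37 °C. Signal: reporter luminescence signal.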
STAT1 blocker: STAT1 signaling inhibition | AID 920 | hit rate 0.35% among 200,000 | inhibition, % at 5.5 µM | NIH 3T3 STAT1-luciferase reporter, IFN-gamma, luminescence;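 active = inhibition above a set limit, the mean inhibition across all tested compounds plus 3 SD, cut at about 34% in these data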;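 also: 0% = IFN-gamma with DMSO and 100% = IFN-gamma with 300 µM nifuroxazide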
NF-kB neuron act: compounds increasing NF-kB expression in human neuronal cells; NF-kB reporter expression; stronger effect = higher value; fold change at 12.5 µM; hit rate 1.6% among 190,000; in the data active = fold change above about 3.3
STAT1 activator: activators of IFN-gamma induced STAT1 signaling. NIH 3T3 STAT1-luciferase reporter, luminescence; 100% = IFN-gamma alone, no compound. activation (% of control), % at 5.5 µM. hit rate 2.6% among 200,000. AID 932;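 active = activation above the screen-wide mean activation plus 3 SD, cut at about 130% in these data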;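 also: raw ratio to IFN-gamma control signal so 100% means no change and 0% no light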
STAT3 blocker: inhibitors of IL-6 induced STAT3 signaling; U3A cells, IL-6 STAT3-luciferase reporter, luminescence; host cell line lacks STAT1; inhibition, % at 5.5 µM; hit rate 0.89% among 190,000;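 active = inhibition above the mean inhibition across all screened compounds plus 3 SD, cut at about 44% in these data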;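 also: 0% = DMSO only wells and 100% = 100 µM nifuroxazide control wells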
APP 5'UTR act: activates APP 5'UTR luciferase reporter | SH-SY5Y APP 5'UTR luciferase reporter, luminescence; zero percent = DMSO vehicle wells | activation, % at 2 µM | hit rate 1% among 190,000;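 active = activation above a set limit, based on mean plus 3 SD of controls, cut at about 140% in these data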
The depositor's hits bear a star; nt = no result given. Only some compounds are listed: those with a hit (about 4.9% of all), similar ones and a draw of the others.

SMILES	STAT3 activator	STAT1 blocker	NF-kB neuron act	STAT1 activator	STAT3 blocker	APP 5'UTR act
C/C(=N\N=c1/sc2ccccc2n1C)c1ccccn1	100	-49	2	142*	5	60
CCC(Sc1nc2cc(OC)c(OC)cc2c(=O)n1CCc1ccc(OC)c(OC)c1)C(=O)NCCOC (stereo not drawn)	95	-9	0.62	108	8	-7
C=CCn1c(SCC(=O)NC2CCCc3ccccc32)nnc1-c1ccncc1 (stereo not drawn)	98	4	0.92	97	3	8
NC(N)=NS(=O)(=O)c1ccc(NC(=S)NC(=O)c2ccc3c(c2)OCO3)cc1	96	8	1.2	91	13	15
COc1ccc(-c2c(C)nn3c(N)c(C#N)cnc23)cc1OC	118	-42	1.2	137*	-13	-6
CC(=O)N1CCC(N(CCN2CCOCC2)C(=S)Nc2ccc(C)c(C)c2)CC1	88	6	1.2	93	16	-2
CCN(CC)c1ccc(/C=C2/C(=O)c3ccc(C(=O)O)cc3C2=O)cc1	106	-33	2.5	130*	-10	7
O=C(CC(=O)Nc1ccccn1)Nc1ccccn1	102	0	1.6	100	-2	0
CSc1cnn(Cc2ccccc2)c(=O)c1SCc1ccccc1	102	-5	1.1	104	1	10
Cc1cccc(N=c2oc3cc(O)ccc3cc2C(N)=O)c1	99	-33	1.9	130*	6	-11
O=C(Nc1ccccc1)N1CCc2ccccc21	87	-47	6.5*	146*	18	102
CCn1ncc(/C=C/C(=O)c2ccccc2)c1C	113	-35	2.1	133*	-17	198*
O=C(CSc1nc2ncccc2[nH]1)NCCc1ccccc1	nt	-6	1.1	104	nt	-2
CCN1C(=O)/C(=C/C=C2/SCCN2C)SC1=S	51	-58	4.7*	152*	59*	106
CCOC(=O)C1=C(CSc2nc(-c3ccccc3)ccc2C#N)OC(N)=C(C#N)C1c1ccc(OC)cc1 (stereo not drawn)	103	-53	2.5	147*	-1	95
CCCCOC(=O)Nc1nnc(C(C)C)s1	103	-33	2.5	130*	-1	47
Cc1nc(N[C@@H](Cc2c[nH]c3ccccc23)C(=O)O)c2oc3ccccc3c2n1	150*	11	0.84	90	-55	2
CCCSc1nc(=S)n(Cc2ccccc2)c(C)c1C(C)=O	114	10	1.3	88	-12	13
Clc1ccccc1CSc1ncn(-c2ccccc2)n1	118	-33	2.5	131*	-18	83
CCCCCOC(=O)c1[nH]c2c(c1C)C(=O)CC(c1ccco1)C2 (stereo not drawn)	121	-2	5.2*	102	-25	-95
Cn1cc(Cl)c(C(=O)Nc2nc3ccccc3s2)n1	76	-52	4.4*	148*	31	146*
COc1ccc(OC)c(CCNC(=O)CSc2ccsc2[N+](=O)[O-])c1	101	1	1.5	97	2	-11
COc1ccccc1NC(=O)Nc1nnc(C(C)C)s1	107	-44	1.7	140*	-5	43
Clc1ccccc1Cc1noc(CN2CCN(Cc3ccccn3)CC2)n1	100	-11	0.98	108	3	5
CCN=C1NN=C(c2c[nH]c3ccccc23)CS1	85	-30	nt	125	22	162*
SMILES	STAT3 activator	STAT1 blocker	NF-kB neuron act	STAT1 activator	STAT3 blocker	APP 5'UTR act
Clc1cc(Br)ccc1OCCOCCN1CCOCC1	100	-9	3.6*	108	4	11
CNc1ncc(C(=O)c2ccc(Cl)cc2)s1	93	-16	4*	114	10	97
N/C(=N\OC(=O)c1ccc(Cl)cc1Cl)c1ccc(Cl)cc1	72	-31	1.5	128	43	15
Nc1nc(CSc2ccccn2)nc(Nc2ccccc2)n1	113	-52	4.7*	148*	-13	134
COc1ccc(C(=O)/C(C#N)=N/Nc2ccc([N+](=O)[O-])cc2)cc1	54	37*	0.59	64	59*	-92
Nc1ccc(NC(=O)c2cccs2)cc1	101	-7	1.2	105	4	-9
O=C(/C=C/c1ccc(Cl)cc1)Nc1ccccc1N1CCOCC1	98	-8	1.1	107	0	-9
O=C1C(Cl)=C(Nc2ccccc2O)C(=O)N1CCc1ccccc1	116	1	1	99	-22	2
COc1ccnc(CSC(N)=Nc2cccc(C(F)(F)F)c2)c1	104	6	1.1	96	-7	12
CCCCCC(=O)Nc1nc(C)c(-c2csc(Nc3cc(Cl)ccc3C)n2)s1	111	12	0.98	89	-5	7
CCn1c(-c2ccccc2Cl)nn(CC(=O)Nc2ccccc2C)c1=S	100	6	1	95	5	-12
Cc1ccc(Nc2nnc(SCC(=O)NCCN3C(=O)CSC3=O)s2)cc1C	103	-19	1.6	117	2	26
COc1ccc(OCC(=O)Nc2c3c(nn2C(C)(C)C)CSC3)cc1	106	2	1.1	95	-2	12
Cc1[nH]c2ccccc2c1N=Nc1cccc(C(=O)O)c1	109	-52	4.1*	147*	-9	83
CC(C)c1ccc(NC(=S)NC2CCCCCC2)cc1	114	-47	1.1	140*	-16	40
CNc1ncc(C(=O)c2ccc(Cl)c(Cl)c2)s1	107	-28	4.3*	125	-7	0
COc1ccccc1N1CCN(/N=C/C=C\c2ccco2)CC1	107	-41	4*	137*	-8	73
COC(=O)c1[nH]c2ccc(Br)cc2c1NC(=O)CN1CCN(C2CCCCC2)CC1	89	11	4*	90	17	8
Brc1ccc(OCc2cn3ccccc3n2)cc1	73	-50	4.6*	147*	38	140*
COCC(=O)n1nc(-c2ccccc2)nc1NCc1ccc(N(C)C)cc1	112	-50	2.1	142*	-9	52
CC[C@H](C)/C=C(C)/C=C/C1=CC2=CC(=O)[C@]3(C)OC(=O)[C@@H](C(C)=O)[C@@H]3C2=CO1	nt	4	3.8*	95	nt	-3
Cc1ccc(NC(=O)Nc2ncccc2C)cc1	111	-53	2.5	149*	-9	56
c1ccc(-c2nnc(SCCC3OCCCO3)o2)cc1	100	-18	3.4*	116	1	65
C=CCNC(=S)NC(=O)c1oc2ccccc2c1C	107	-40	2	134*	-4	57
CN(C)C(=O)COC(=O)c1cccc(CN2C(=O)c3ccccc3C2=O)c1	101	9	1.2	91	7	28
Cc1nc2cc(-c3ccccc3)sc2c(=O)n1N	13	86*	0.83	21	99*	-26
